{"source": "ChEMBL document CHEMBL4342471", "about": "“Discovery of Thieno[2,3-d]pyrimidine-Based Hydroxamic Acid Derivatives as Bromodomain-Containing Protein 4/Histone Deacetylase Dual Inhibitors Induce Autophagic Cell Death in Colorectal Carcinoma Cells” (J Med Chem, 2020)", "key": {"HCT-116 [1]": {"test_system": "HCT-116", "assay": "Antitumor activity against human HCT116 cells xenografted in BALB/cAnNCrl mouse assessed as reduction in tumor volume by measuring T/C ratio at 15 mg/kg, po administered on day 1 to day 19 relative to control", "type": "functional", "how_it_was_run": "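HCT-116 xenografts in mice were given the test agent orally at 15 or 30 mg/kg, with a saline control group, over 19 days. Tumor volume was followed during treatment and tumors were weighed at the end. Body weight was monitored. Inhibition is expressed as treatment-to-control (T/C) ratio.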"}, "HCT-116 [2]": {"test_system": "HCT-116", "assay": "Induction of apoptosis in human HCT116 cells assessed as necrotic cells at 0.5 uM by Annexin-V FITC/propidium iodide staining-based flow cytometry (reference value: 0.304 %)", "type": "functional"}, "[3]": {"assay": "Cmax in Sprague-Dawley rat at 30 mg/kg, po measured up to 1440 mins by UPLC-QTOF/MS analysis", "type": "ADME, organism-based", "design": "dose 30 mg/kg, route oral", "conditions": "in vivo"}, "HCT-116 [4]": {"test_system": "HCT-116", "assay": "Induction of apoptosis in human HCT116 cells assessed as apoptotic cells at 0.5 uM by Annexin-V FITC/propidium iodide staining-based flow cytometry (reference value: 6.3 +/- 0.4 %)", "type": "functional"}, "Homo sapiens [5]": {"species_on_record": "Homo sapiens", "assay": "Inhibition of BRD4/HDAC in human HCT116 cells assessed as increase in CTF1 mRNA level at 0.5 uM after 24 hrs by RT-PCR analysis", "type": "cell-based", "how_it_was_run": "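HCT-116 cells incubated 24 h with test agent (0.5 µM, 2.0 µM or 10 µM depending on compound); IL6, OSM, LIF and CTF1 mRNA levels then quantified.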"}, "[6]": {"molecular_target": "T1, Bromodomain-containing protein 4 (Homo sapiens, UniProt O60885)", "assay": "Inhibition of BRD4 in human HCT116 cells assessed as induction of autophagy by measuring p62 degradation at 0.5 uM measured after 24 hrs by Western blot analysis", "type": "cell-based"}, "LoVo": {"test_system": "LoVo", "assay": "Cytotoxicity against human LoVo cells assessed as reduction in cell viability", "type": "functional, cell-based", "how_it_was_run": "(§1)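 Antiproliferative IC50 values were measured by MTT assay across a panel of colorectal carcinoma cell lines and normal colorectal epithelial cells.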"}, "[7]": {"molecular_target": "T1, Bromodomain-containing protein 4", "assay": "Inhibition of BRD4 in human HCT116 cells assessed as induction of autophagic flux by measuring accumulation of LC3-II at 0.5 uM after 24 hrs in presence of auto-phagolysosome inhibitor, bafilomycin-A1 by Western blot analysis", "type": "cell-based", "how_it_was_run": "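HCT-116 cells received 0.5 μM compound with or without bafilomycin-A1 for 24 hours. LC3 and p62 protein were then analysed by western blot.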"}, "HCT-116 [8]": {"test_system": "HCT-116", "assay": "Induction of apoptotic cell death in human HCT116 cells assessed as change in nuclear morphology at 0.2 to 0.5 uM after 12 hrs by Hoechst 33258 staining based fluorescence microscopy analysis", "type": "functional", "how_it_was_run": "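Nuclear morphology was examined by Hoechst 33258 staining in HCT-116 cells after treatment at 0.2 or 0.5 μM.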"}, "[9]": {"molecular_target": "T1, Bromodomain-containing protein 4", "assay": "Inhibition of human recombinant His-tagged BRD4 BD2 domain using H-SGRGK(Ac)GGK(Ac)GLGK-(Ac)GGAK(Ac)RHRK(Biotin)-OH as substrate preincubated with enzyme for 30 mins followed by substrate addition measured after 30 mins by AlphaScreen assay"}, "Homo sapiens [10]": {"species_on_record": "Homo sapiens", "assay": "Inhibition of BRD4/HDAC in human HCT116 cells assessed as inhibition of IL6-JAK-STAT3 signaling pathway by measuring decrease in OSMR expression at 0.5 uM after 24 hrs by Western blot analysis", "type": "cell-based", "how_it_was_run": "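HCT-116 cells treated 24 h with 0.5 µM, 5.0 µM or 10 µM test agent depending on compound; OSMR, LIFR and downstream pathway proteins detected by western blot.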"}, "HCT-116 [11]": {"test_system": "HCT-116", "assay": "Induction of apoptosis in human HCT116 cells assessed as early apoptotic cells at 0.2 uM by Annexin-V FITC/propidium iodide staining-based flow cytometry (reference value: 2.8 %)", "type": "functional"}, "HT-29": {"test_system": "HT-29", "assay": "Cytotoxicity against human HT-29 cells assessed as reduction in cell viability", "type": "functional, cell-based", "how_it_was_run": "as §1"}, "Mus musculus": {"test_system": "Mus musculus", "assay": "In vivo inhibition of HDAC in BALB/cAnNCrl mouse xenografted with human HCT116 cells assessed as increase in acetylated histone H3 level in tumor tissue at 15 to 30 mg/kg, po administered on day 1 to day 19 measured on day 19 by immunohistochemical analysis", "type": "functional, organism-based", "how_it_was_run": "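HCT-116 xenograft mice were dosed orally at 15 or 30 mg/kg, or 30 mg/kg for reference agents, for 19 days, with vehicle or saline controls. Tumor sections were stained for Ki-67, c-Myc, Ac-H3, BRD4, LC3-II, LIFR and p-STAT3 by immunohistochemistry, and TUNEL staining was used as the apoptosis marker.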"}, "Histone deacetylase 11": {"molecular_target": "Histone deacetylase 11 (Homo sapiens, UniProt Q96DB2)", "sequence (Q96DB2 whole entry, the tested form may be a part)": "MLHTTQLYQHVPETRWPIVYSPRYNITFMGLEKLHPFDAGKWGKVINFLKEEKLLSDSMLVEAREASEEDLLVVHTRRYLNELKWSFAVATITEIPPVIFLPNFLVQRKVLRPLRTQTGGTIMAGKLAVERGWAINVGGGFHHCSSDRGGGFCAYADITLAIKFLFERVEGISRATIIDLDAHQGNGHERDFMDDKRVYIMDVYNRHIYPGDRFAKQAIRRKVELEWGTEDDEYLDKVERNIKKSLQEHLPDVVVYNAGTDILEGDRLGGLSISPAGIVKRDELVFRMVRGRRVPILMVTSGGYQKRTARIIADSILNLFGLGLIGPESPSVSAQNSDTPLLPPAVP", "assay": "Inhibition of HDAC11 (unknown origin) using biotinylated histone H3 KAc peptide (1 to 21 residues) as substrate by HTRF assay"}, "HCT-116 [12]": {"test_system": "HCT-116", "assay": "Induction of apoptosis in human HCT116 cells assessed as late apoptotic cells at 0.2 uM by Annexin-V FITC/propidium iodide staining-based flow cytometry (reference value: 3.51 %)", "type": "functional"}, "[13]": {"assay": "Tmax in Sprague-Dawley rat at 30 mg/kg, iv administered as bolus dose measured up to 1440 mins by UPLC-QTOF/MS analysis", "type": "ADME, organism-based", "conditions": "in vivo"}}, "note": "Active and inactive are the calls of the source. The calls are words filed in the database; no cut-off is given here."}
{"smiles": "Cc1cc(-c2nc3sc4c(c3c(=O)[nH]2)CCN(C)C4)cc(C)c1OCCCCCC(=O)NO", "values": [{"measurement": "T/C", "setting": "HCT-116 [1]", "value": 42.7, "unit": "%"}, {"measurement": "Activity", "setting": "HCT-116 [2]", "value": 9.75, "unit": "%"}, {"measurement": "Cmax", "setting": "[3]", "value": 5360, "unit": "ng/mL"}, {"measurement": "Activity", "setting": "HCT-116 [4]", "value": 45.3, "unit": "%"}, {"measurement": "inhibition", "setting": "Homo sapiens [5]", "value": "Active"}, {"measurement": "inhibition", "setting": "[6]", "value": "Active"}, {"measurement": "Activity", "setting": "LoVo", "value": "Active"}, {"measurement": "inhibition", "setting": "[7]", "value": "inactive"}, {"measurement": "Activity", "setting": "HCT-116 [8]", "value": "Active"}, {"measurement": "IC50", "setting": "[9]", "value": 2050, "unit": "nM"}, {"measurement": "inhibition", "setting": "Homo sapiens [10]", "value": "Active"}, {"measurement": "Activity", "setting": "HCT-116 [11]", "value": 8.2, "unit": "%"}, {"measurement": "Activity", "setting": "HT-29", "value": "Active"}, {"measurement": "inhibition", "setting": "Mus musculus", "value": "Active"}, {"measurement": "IC50", "setting": "Histone deacetylase 11", "value": "> 10000", "unit": "nM"}, {"measurement": "Activity", "setting": "HCT-116 [12]", "value": 23, "unit": "%"}, {"measurement": "Tmax", "setting": "[13]", "value": 7.2, "unit": "min"}]}
